Active and inactive are the calls of the source. The calls are words filed in the database; no cut-off is given here.
Tests used:
Vitamin D3 receptor [1] = biological target: T1, Vitamin D3 receptor (Homo sapiens, UniProt P11473); experiment: Agonist activity at VDR-LBD (unknown origin) expressed in Escherichia coli assessed as SRC2-3 coactivator peptide recruitment after 30 mins by fluorescence polarization assay
T1 sequence (P11473 whole entry): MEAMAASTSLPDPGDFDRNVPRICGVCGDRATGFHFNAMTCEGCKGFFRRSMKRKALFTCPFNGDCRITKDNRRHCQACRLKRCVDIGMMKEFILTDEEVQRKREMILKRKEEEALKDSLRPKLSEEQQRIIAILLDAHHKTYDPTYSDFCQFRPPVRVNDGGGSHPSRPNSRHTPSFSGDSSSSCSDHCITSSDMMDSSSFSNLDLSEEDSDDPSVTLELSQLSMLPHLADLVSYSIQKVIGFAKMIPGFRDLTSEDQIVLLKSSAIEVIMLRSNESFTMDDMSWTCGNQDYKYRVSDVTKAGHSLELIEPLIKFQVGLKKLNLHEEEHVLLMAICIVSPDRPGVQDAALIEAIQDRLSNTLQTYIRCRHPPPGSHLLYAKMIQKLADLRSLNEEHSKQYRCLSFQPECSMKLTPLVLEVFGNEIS

Vitamin D3 receptor [2] = biological target: T1, Vitamin D3 receptor; experiment: Antagonist activity against VDR-LBD (unknown origin) expressed in Escherichia coli assessed as inhibition of VDR agonist LG190178-induced SRC2-3 coactivator peptide recruitment after 30 mins by fluorescence polarization assay
Vitamin D3 receptor [3] = biological target: T1, Vitamin D3 receptor; experiment: Antagonist activity against VP16 tagged-VDR-LBD (unknown origin) expressed in HEK293T cells assessed as inhibition of 1,25-dihydroxyvitamin D3-induced SRC1 coactivator peptide recruitment after 16 hrs by luciferase reporter gene based two hybrid assay; assay type: cell-based, HEK-293T
[4] = Cytotoxicity against HEK293T cells assessed as reduction in cell viability after 18 hrs by CellTiter-Glo luminescence assay; assay type: cell-based, HEK-293T; details: human, read-out: LD50
Vitamin D3 receptor [5] = biological target: T1, Vitamin D3 receptor; experiment: Agonist activity at VP16 tagged-VDR-LBD (unknown origin) expressed in HEK293T cells assessed as SRC1 coactivator peptide recruitment after 16 hrs by luciferase reporter gene based two hybrid assay; assay type: cell-based, HEK-293T
Vitamin D3 receptor [6] = biological target: T1, Vitamin D3 receptor; experiment: Agonist activity at human VP16 tagged-VDR-LBD after 16 hrs by luciferase reporter gene based transcription assay
Procedure, shortened: (§1)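 HEK293T cells were lipid-transfected with hVDR-Gal4 and 4×UAS luciferase reporter plasmids for 16 h. Cells were then plated at 15,000/well on matrigel in phenol-red-free DMEM with 2% charcoal-treated FBS. Compounds (1:3 serial dilution, max final 150 µM) were added after 4 h and incubated 16 h at 37°C; readout by Bright-Glo luminescence. […] Three experiments in quadruplicate; nonlinear regression.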

[7] = biological target: T2, Vitamin D3 receptor (Homo sapiens) (UniProt P11473); experiment: Agonist activity at VP16 tagged-VDR-LBD (unknown origin) expressed in HEK293T cells assessed as SRC1 coactivator peptide recruitment after 16 hrs by luciferase reporter gene based two hybrid assay relative to 1,25-dihydroxyvitamin D3; assay type: cell-based; details: HEK-293T
T2 sequence (whole entry): T1 sequence (P11473 whole entry)
Procedure, shortened: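 HEK293T cells were lipid-transfected with VP16-VDR-LBD, SRC1-GAL4 and 4×UAS luciferase reporter plasmids for 16 h. Cells were then plated at 15,000/well on matrigel in phenol-red-free DMEM with 2% charcoal-treated FBS. Three experiments in quadruplicate; nonlinear regression.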

[8] = biological target: T2, Vitamin D3 receptor (Homo sapiens); experiment: Agonist activity at VDR-LBD in human DU145 cells assessed as CYP24A1 expression at 7.5 uM after 18 hrs by qRT-PCR method relative to 1alpha,25-dihydroxyvitamin D3; assay type: cell-based; details: DU-145
Procedure, shortened: (§2)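 Non-transfected DU145 cells were grown in DMEM with 10% heat-inactivated FBS and plated on matrigel-coated 6-well plates overnight at 37°C. Total RNA was isolated and CYP24A1 fold change was measured by real-time RT-PCR (Ct method). Experiments were run in triplicate; significance by Dunnett ANOVA.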

[9] = biological target: T2, Vitamin D3 receptor (Homo sapiens); experiment: Agonist activity at human VP16 tagged-VDR-LBD after 16 hrs by luciferase reporter gene based transcription assay relative to 1,25-dihydroxyvitamin D3; procedure, shortened: as §1
[10] = biological target: T2, Vitamin D3 receptor (Homo sapiens); experiment: Agonist activity at VDR-LBD in human DU145 cells assessed as CYP24A1 expression at 7.5 uM in presence of 20 nM 1alpha,25-dihydroxyvitamin D3 after 18 hrs by qRT-PCR method; assay type: cell-based; details: DU-145
Procedure, shortened: as §2, with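 “37°C. […]” for “37°C.”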

C[C@H](CCC(=O)O)[C@H]1CC[C@H]2[C@@H]3[C@@H](O)C[C@@H]4C[C@H](O)CC[C@]4(C)[C@H]3CC[C@]12C [URSODIOL]
EC50 (Vitamin D3 receptor [1]): > 150 µM
IC50 (Vitamin D3 receptor [2]): > 150 µM
IC50 (Vitamin D3 receptor [3]): > 50 µM
CC50 at 18 h [4]: > 150 µM
EC50 (Vitamin D3 receptor [5]): > 150 µM

C[C@H](CCC(=O)O)[C@H]1CC[C@H]2[C@@H]3CC[C@@H]4C[C@H](O)CC[C@]4(C)[C@H]3CC[C@]12C [LITHOCHOLIC ACID]
CC50 at 18 h [4]: 55.9 µM

CC(=O)O[C@@H]1CC[C@@]2(C)[C@H](CC[C@@H]3[C@@H]2CC[C@]2(C)[C@@H]([C@H](C)CCC(=O)O)CC[C@@H]32)C1
EC50 (Vitamin D3 receptor [1]): > 150 µM
IC50 (Vitamin D3 receptor [2]): 11 µM
IC50 (Vitamin D3 receptor [3]): > 50 µM
CC50 at 18 h [4]: > 50 µM
EC50 (Vitamin D3 receptor [5]): 1.49 µM

C[C@H](CCC(=O)NCCS(=O)(=O)O)[C@H]1CC[C@H]2[C@@H]3CC[C@@H]4C[C@H](O)CC[C@]4(C)[C@H]3CC[C@]12C [TAUROLITHOCHOLIC ACID]
EC50 (Vitamin D3 receptor [1]): > 150 µM
IC50 (Vitamin D3 receptor [2]): 14.5 µM
IC50 (Vitamin D3 receptor [3]): > 50 µM
CC50 at 18 h [4]: > 150 µM
EC50 (Vitamin D3 receptor [5]): > 150 µM

C[C@H](CCC(=O)O)[C@H]1CC[C@H]2[C@@H]3CC[C@@H]4C[C@H](O[C@@H]5O[C@H](C(=O)O)[C@@H](O)[C@H](O)[C@H]5O)CC[C@]4(C)[C@H]3CC[C@]12C
EC50 (Vitamin D3 receptor [6]): 12.3 µM
EC50 (Vitamin D3 receptor [1]): > 50 µM
Efficacy [7]: 49%
IC50 (Vitamin D3 receptor [2]): 31.5 µM
IC50 (Vitamin D3 receptor [3]): > 150 µM
Activity [8]: inactive
Efficacy [9]: 55%
CC50 at 18 h [4]: > 150 µM
EC50 (Vitamin D3 receptor [5]): 20.5 µM

C[C@H](CCC(=O)O)[C@H]1CC[C@H]2[C@@H]3[C@H](O)C[C@@H]4C[C@H](O)CC[C@]4(C)[C@H]3CC[C@]12C [CHENODIOL]
EC50 (Vitamin D3 receptor [1]): > 150 µM
IC50 (Vitamin D3 receptor [2]): > 150 µM
IC50 (Vitamin D3 receptor [3]): > 50 µM
CC50 at 18 h [4]: > 150 µM
EC50 (Vitamin D3 receptor [5]): > 150 µM

C[C@H](CCC(=O)O[C@@H]1O[C@H](C(=O)O)[C@@H](O)[C@H](O)[C@H]1O)[C@H]1CC[C@H]2[C@@H]3CC[C@@H]4C[C@H](O)CC[C@]4(C)[C@H]3CC[C@]12C
EC50 (Vitamin D3 receptor [6]): 21.3 µM
EC50 (Vitamin D3 receptor [1]): > 150 µM
Efficacy [7]: 29%
IC50 (Vitamin D3 receptor [2]): 2.86 µM
IC50 (Vitamin D3 receptor [3]): > 150 µM
Activity [8]: Active
Activity [10]: Active
Efficacy [9]: 70%
CC50 at 18 h [4]: > 150 µM
EC50 (Vitamin D3 receptor [5]): 6.52 µM

C=C1/C(=C\C=C2/CCC[C@]3(C)[C@@H]([C@H](C)CC(=O)O)CC[C@@H]23)C[C@@H](O)C[C@@H]1O
EC50 (Vitamin D3 receptor [1]): > 100 µM
Efficacy [7]: 55%
IC50 (Vitamin D3 receptor [2]): 2.29 µM
IC50 (Vitamin D3 receptor [3]): > 100 µM
Activity [8]: Active
CC50 at 18 h [4]: > 100 µM
EC50 (Vitamin D3 receptor [5]): 0.87 µM

C[C@H](CCC(=O)NCC(=O)O)[C@H]1CC[C@H]2[C@@H]3CC[C@@H]4C[C@H](O)CC[C@]4(C)[C@H]3CC[C@]12C [LITHOGLYCOCHOLATE]
EC50 (Vitamin D3 receptor [1]): > 150 µM
IC50 (Vitamin D3 receptor [2]): 40.1 µM
IC50 (Vitamin D3 receptor [3]): > 50 µM
CC50 at 18 h [4]: > 150 µM
EC50 (Vitamin D3 receptor [5]): > 150 µM

C[C@H](CCC(=O)O)[C@H]1CC[C@H]2[C@@H]3CC[C@@H]4C[C@H](O)CC[C@]4(C)[C@H]3C[C@H](O)[C@]12C [DEOXYCHOLIC ACID]
EC50 (Vitamin D3 receptor [1]): > 150 µM
IC50 (Vitamin D3 receptor [2]): > 150 µM
IC50 (Vitamin D3 receptor [3]): > 50 µM
CC50 at 18 h [4]: > 150 µM
EC50 (Vitamin D3 receptor [5]): > 150 µM

C[C@H](CCC(=O)O)[C@H]1CC[C@H]2[C@@H]3C[C@H](O)[C@@H]4C[C@H](O)CC[C@]4(C)[C@H]3CC[C@]12C [HYODEOXYCHOLIC_ACID]
EC50 (Vitamin D3 receptor [1]): > 150 µM
IC50 (Vitamin D3 receptor [2]): > 150 µM
IC50 (Vitamin D3 receptor [3]): > 50 µM
CC50 at 18 h [4]: > 150 µM
EC50 (Vitamin D3 receptor [5]): > 150 µM

COC(=O)CC[C@@H](C)[C@H]1CC[C@H]2[C@@H]3CC[C@@H]4C[C@H](O)CC[C@]4(C)[C@H]3CC[C@]12C
EC50 (Vitamin D3 receptor [1]): > 150 µM
IC50 (Vitamin D3 receptor [2]): > 150 µM
IC50 (Vitamin D3 receptor [3]): 15.1 µM
CC50 at 18 h [4]: 50.4 µM
EC50 (Vitamin D3 receptor [5]): > 150 µM

C[C@H](CCC(=O)O)[C@H]1CC[C@H]2[C@@H]3CC[C@@H]4C[C@H](OS(=O)(=O)O)CC[C@]4(C)[C@H]3CC[C@]12C
EC50 (Vitamin D3 receptor [1]): > 150 µM
IC50 (Vitamin D3 receptor [2]): 23.3 µM
IC50 (Vitamin D3 receptor [3]): > 50 µM
CC50 at 18 h [4]: > 150 µM
EC50 (Vitamin D3 receptor [5]): > 150 µM

Source: ChEMBL document CHEMBL3763103, “Synthesis and evaluation of vitamin D receptor-mediated activities of cholesterol and vitamin D metabolites” (Eur J Med Chem, 2016)
